This is a sample that favours compounds with a hit; in the whole collection about 1.7% have one here.
CaV13 FRET inh: Primary screen for inhibitors of IQ motif and Ca2+-dependent inactivation inhibitor domain binding in CACNA1D, Förster resonance energy transfer in living cells, …; AID 743397; HEK cells, CFP/YFP FRET ICDI-IQ, plate reader, 10 min; percent FRET-ratio fall versus neutral wells; inhibition, % at 12.3 µM; 340,000 compounds, 0.098% hits;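 active = mean replicate inhibition of at least 30% and at least 1% of replicates passing that level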;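 note: 0% = median of the neutral control wells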
Ecoli rRNA inh: inhibitors of bacterial rRNA selective over humanized ribosomes; 350,000 compounds, 1.6% hits; E. coli WT GFP vs humanized-ribosome RFP mutants, fluorescence, 24 h; stronger effect = lower value; DMSO median 0, no signal -100; GFP signal change (wild-type ribosome), % (test concentration not listed); AID 720706;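 active = significant combined selectivity score with lowered wild-type GFP, culture density cut under 30%, mutant RFP and density less affected; inactive = any of these conditions unmet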
Cneo AK release: Cryptococcus neoformans lysis via adenylate kinase release; C. neoformans lysis, adenylate kinase release luminescence, 4 h; normalised: neutral wells 0, clomiphene wells 100; lysis activity, % at 15 µM; 360,000 compounds, 0.2% hits; AID 651654;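 active = mean lysis activity across replicates of at least 80%, whatever share of replicates individually reach that level; inactive = mean lysis activity below 80%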
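Assay system: C. neoformans cells. Amount: yeast cell density of 5 × 10^6 cells/mL. Technique: AK luminescence. Buffer or medium: YPD. Times: static 4 h at 37 °C with compound, 1 h detection. Dosing: single-point compound dose. Read-out: lysis from increased AK signal.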
CFTR F508del cor: CFTR F508del correction in bronchial cells; CFBE cells, YFP halide quenching; stimulated with forskolin plus potentiator P3; % fluorescence drop versus neutral controls; activity (quench increase), % at 7.58 µM; 350,000 compounds, 0.36% hits;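 active = mean added fluorescence quench of at least 8% versus neutral control, with both replicates also reaching 8%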;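 note: cells transiently co-express mutant CFTR-F508del with the halide-sensitive YFP; corrector assay measuring rescue of mutant channel to the surface after 24 h compound exposure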
* marks the source's active call; other numbers are inactive results; / = no result shown; + = active, no number; ! = not confirmed by another sample.

SMILES	CaV13 FRET inh	Ecoli rRNA inh	Cneo AK release	CFTR F508del cor
CCOc1cc(-c2nc3ccccc3s2)ccc1O	-4	-35*	6	1
COc1ccc(-c2cnc(N)nc2-c2ccc(OC)cc2O)cc1	-2	-28*	-2	/
Cc1noc(C)c1S(=O)(=O)Nc1ccc2c(c1)C(=O)N([C@@H](C)CO)C[C@H](C)[C@H](CN(C)S(=O)(=O)c1ccc(F)cc1)O2	/	-2	/	5
C[C@H]1CN([C@@H](C)CO)C(=O)c2cc(C#CC3CCCCC3)cnc2O[C@@H]1CN(C)S(=O)(=O)c1cccc(F)c1	/	3	-2	2
COc1ccc(NC(=O)N(C)C[C@H]2OCc3ccccc3-c3c(n(C)c4ccccc34)C(=O)N([C@@H](C)CO)C[C@@H]2C)cc1	/	-3	-2	-1
COC(=O)c1ccc(CS(=O)(=O)c2ccc(F)cc2)o1	-2	9	10	9.5*
Cc1ccc(NC(=O)NCCN2CCCCC2)cc1	6	6	-2	2
Cc1ccc(S(=O)(=O)N(C)C[C@@H]2OCCCC[C@@H](C)Oc3ccc(NS(=O)(=O)c4ccc(Cl)cc4)cc3C(=O)N([C@@H](C)CO)C[C@@H]2C)cc1	/	1	59	8.6*
CC(=O)c1sc(=S)n(Cc2ccccc2)c1C	-4	-12	-2	0
COc1ccc(NC(=O)NC[C@H]2CC[C@H]3[C@H](CN3Cc3ccccc3C(=O)O)O2)cc1	/	/	/	2
C[C@H]1CN([C@@H](C)CO)C(=O)Cc2cc(NS(=O)(=O)c3ccc(Cl)cc3)ccc2O[C@@H]1CN(C)C(=O)NC1CCCCC1	/	-2	-1	1
CCC(C)NCCOc1ccc(C(C)(C)c2ccccc2)cc1 (stereo not drawn)	-4	-53*	-3	2
O=C(C[C@@H]1C[C@@H]2c3cc(NC(=O)NC4CCCC4)ccc3O[C@@H]2[C@H](CO)O1)NCc1cc(F)ccc1F	/	0	/	/
C[C@@H]1CCCCO[C@@H](CN(C)C(=O)c2ccccc2)[C@H](C)CN([C@@H](C)CO)C(=O)c2cc(NC(=O)c3ccncc3)ccc2O1	/	-2	/	2
COc1ccc(S(=O)(=O)N2CCCC2CNC(=O)C(=O)NC2CCCC2)cc1 (stereo not drawn)	31*	-3	2	6
Nc1nc(Nc2cccc(F)c2)nc(N2CCOCC2)c1[N+](=O)[O-]	-4	-29*	-7	1
CC(/C=C1\SC(=S)N(NC(=O)c2ccc(C)cc2)C1=O)=C\c1ccccc1	/	/	6	/
COC(=O)C1=C(C)OC(N)=C(C#N)C1C1CCCCC1 (stereo not drawn)	-8	-21*	1	-2
Cc1nc([N+](=O)[O-])cn1CC(O)c1ccc(-c2ccccc2)cc1 (stereo not drawn)	-5	-45*	0	-1
COc1cccc2c1C(=O)c1c(O)c3c(c(O)c1C2=O)C[C@@](O)(C(C)=O)C[C@@H]3O[C@H]1C[C@H](N)[C@H](O)[C@H](C)O1	-6	25	-1	75*
Cc1ccc(C(=O)NNc2c3ccccc3nc3ccccc23)cc1	-3	-12	2	1
CCN(c1ccc(NC(=O)COC(=O)c2ccc(C)s2)cc1)C(C)C	-1	-27*	3	1
CC[N+](CC)(CC#Cc1ccccc1)CC#Cc1ccccc1	-1	-45*	/	1
CCC(=O)N[C@H]1CC[C@H](CCn2cc(CN(C)C)nn2)O[C@H]1CO	/	2	46	2
CO[C@H]1CN(C)C(=O)c2cc(NC(=O)c3cc(C)on3)ccc2OC[C@@H](C)N(C)C[C@@H]1C	/	1	0	-2
SMILES	CaV13 FRET inh	Ecoli rRNA inh	Cneo AK release	CFTR F508del cor
C/C(=N\S(=O)(=O)c1ccc(C)cc1)N1CCN(S(=O)(=O)c2ccccc2)C1C(C)C (stereo not drawn)	-8	-27*	-6	0
CC(CNCCCn1cnc2c(OCc3ccccc3)ncnc21)c1ccccc1 (stereo not drawn)	-6	-17*	2	-2
Cc1noc(C)c1NC(=O)Nc1ccc2c(c1)C(=O)N(C)[C@@H]1CC[C@@H](CC(=O)N[C@H]3CCN(Cc4ccccc4)C3)O[C@@H]1CO2	/	4	4	1
CCCCOc1ccccc1C1C(C(=O)OC)=CN(CC)C=C1C(=O)OC	/	/	-3	/
N#Cc1c(N)nc2c(c1N)CC(=O)N2c1ccc(Cl)cc1	-9	-31*	0	1
C[C@H]1CN([C@@H](C)CO)C(=O)c2cccc(NS(C)(=O)=O)c2O[C@@H]1CN(C)Cc1ccc(-c2ccccc2)cc1	/	-5	111*	1
O=C(C[C@H]1CC[C@H](NC(=O)Nc2ccc(C(F)(F)F)cc2)[C@H](CO)O1)NCc1cccc(F)c1	/	-8	91*	4
CCOC(=O)c1sc(CS(=O)(=O)c2ccc(Cl)cc2)nc1C	-4	10	/	0
O=C(C[C@@H]1C[C@H]2c3cc(NC(=O)Nc4ccc(F)cc4)ccc3O[C@H]2[C@@H](CO)O1)NC1CCCC1	/	-4	1	2
Cc1ccc(S(=O)(=O)N[C@H]2C=C[C@H](CC(=O)NCc3ccncn3)O[C@@H]2CO)cc1	/	3	-5	1
O=C(c1ccc(S(=O)(=O)NCC2CCCO2)cc1)N1CCN(c2cccc(Cl)c2)CC1 (stereo not drawn)	-3	-19	/	16*
C=CCN1C(=O)/C(=C/C=C2/N(CC)c3ccc(S(=O)(=O)N(C)C)cc3N2CC)SC1=S	-17	0	/	11*
N#Cc1nc(Nc2cc(F)cc(F)c2)c2ncn(CC(F)F)c2n1	-11	-27	1	1
CO[C@@H]1CN(C)C(=O)c2cc(NS(=O)(=O)CC(F)(F)F)ccc2OC[C@@H](C)N(CC2CCCCC2)C[C@@H]1C	/	4	-1	1
CCC(=O)Nc1ccc2c(c1)C(=O)N(C)C[C@@H](OC)[C@@H](C)CN(C(=O)C1CCC1)[C@H](C)CO2	/	1	-1	2
CC(NC(=O)COC(=O)/C=C/c1ccc(Cl)cc1)c1ccccc1 (stereo not drawn)	1	7	5	-3
C[C@@H]1CN([C@H](C)CO)S(=O)(=O)c2ccc(C#CC3(O)CCCC3)cc2O[C@H]1CN(C)C(=O)c1ccccc1	/	-5	4	-1
ONC(=Nc1ccccc1Cl)c1c(F)cccc1F	-5	-37*	/	0
Cc1ccc(/C=C(\CCC(=O)O)c2nc3ccccc3s2)cc1[N+](=O)[O-]	-5	-29*	-1	-1
CO[C@@H](CN(C)S(=O)(=O)c1ccc(C)cc1)[C@H](C)CN([C@H](C)CO)S(=O)(=O)c1cccc(Cl)c1	/	-10	-2	15*
COc1ccc(N(C(=O)Nc2ccc(Cl)cc2)C2=NCCC2)cc1	-10	-36*	0	-3
C[C@@H]1CN([C@@H](C)CO)C(=O)c2cccc(NC(=O)Nc3ccc(C(F)(F)F)cc3)c2O[C@@H]1CN(C)S(=O)(=O)c1ccccc1	/	0	/	-1
CC(C)CC#Cc1cnc2c(c1)C(=O)N([C@@H](C)CO)C[C@@H](C)[C@H](CN(C)C(=O)c1ccc3c(c1)OCO3)O2	/	4	0	2
CO[C@H]1CN(C)C(=O)c2ccc(NS(C)(=O)=O)cc2OC[C@@H](C)N(CC2CCCCC2)C[C@@H]1C	/	-9	/	1
O=C(CCN1CCCCC1)N[C@@H]1CC[C@H](CCNS(=O)(=O)c2ccc(Cl)cc2)O[C@H]1CO	/	1	50	-2
CC(C)CCNC(=O)C(=O)Nc1ccc2c(c1)N(S(=O)(=O)c1cccs1)CCC2	-6	-1	/	12*

Screening results from PubChem.
